Each compound was assayed on K562 (assay: Antiproliferative activity against K562 cell line). Details: Homo sapiens.
Format: functional
Summary of the method: (§1)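 Suspended human leukaemic lines (K-562, HL-60, THP-1) grown in RPMI 1640 with penicillin/streptomycin and 10% FBS. About 10 000 cells per well in bicarbonate medium without HEPES. Test substances added in serial twofold dilutions (1:2 to 1:1024). Incubation 72 h, 37 °C, 5% CO2, humidified. Cells counted electronically, each count the mean of three. GI50 read where the concentration–response curve crosses 50% of control counts.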
`N[C@@H](CS)C(=O)Nc1ccc(NC(=O)Cc2ccc(Br)cc2)c(C(=O)c2ccccc2)c1` was tested, and the GI50 was 7.9 µM. `Cc1ccc(CC(=O)Nc2ccc(NC(=O)[C@@H](N)CS)cc2C(=O)c2ccccc2)cc1` showed a GI50 of 8.1 µM.

These compounds were tested on HL-60 (assay: Antiproliferative activity against HL60 cell line). Details: Homo sapiens.
Format: functional
Summary of the method: as §1
`N[C@@H](CS)C(=O)Nc1ccc(NC(=O)Cc2ccc(Br)cc2)c(C(=O)c2ccccc2)c1` was tested, and the GI50 was 4.2 µM.

The compounds below were run on THP-1 (assay: Antiproliferative activity against THP-1 cell line). Details: Homo sapiens.
Format: functional
Summary of the method: as §1
With `N[C@@H](CS)C(=O)Nc1ccc(NC(=O)Cc2ccc(Br)cc2)c(C(=O)c2ccccc2)c1` the GI50 was 14.9 µM.

What follows are compounds tested against T1, Farnesyltransferase (Saccharomyces cerevisiae S288c, UniProt P22007+P29703) (assay: Inhibitory activity against farnesyltransferase.). Details: not given.
T1 sequence (P29703 whole entry): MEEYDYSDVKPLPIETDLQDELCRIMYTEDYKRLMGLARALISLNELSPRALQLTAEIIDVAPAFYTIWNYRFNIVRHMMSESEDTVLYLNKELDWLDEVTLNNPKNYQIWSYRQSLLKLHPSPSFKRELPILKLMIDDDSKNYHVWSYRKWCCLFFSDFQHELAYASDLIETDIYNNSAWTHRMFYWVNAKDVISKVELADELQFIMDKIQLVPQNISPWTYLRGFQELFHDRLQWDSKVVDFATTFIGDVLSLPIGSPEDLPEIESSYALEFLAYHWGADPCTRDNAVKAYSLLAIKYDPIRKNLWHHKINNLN
T1 sequence (P22007 whole entry): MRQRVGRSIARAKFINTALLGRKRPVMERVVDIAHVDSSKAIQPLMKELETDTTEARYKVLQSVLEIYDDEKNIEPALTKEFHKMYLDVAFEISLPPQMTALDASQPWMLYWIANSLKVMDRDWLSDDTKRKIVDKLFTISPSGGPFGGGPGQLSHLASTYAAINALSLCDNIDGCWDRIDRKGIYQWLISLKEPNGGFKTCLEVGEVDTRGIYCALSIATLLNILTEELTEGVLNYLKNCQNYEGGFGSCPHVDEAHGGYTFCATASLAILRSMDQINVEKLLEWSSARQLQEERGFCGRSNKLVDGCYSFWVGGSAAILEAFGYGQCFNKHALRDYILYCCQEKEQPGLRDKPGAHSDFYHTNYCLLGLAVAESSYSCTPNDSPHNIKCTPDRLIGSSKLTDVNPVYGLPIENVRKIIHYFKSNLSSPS
Format: protein-complex assay
Summary of the method: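 Yeast FTase, GST fused at the N-terminus of the β-subunit, expressed in E. coli DH5α and purified on glutathione-agarose. Buffer: 50 mM Tris/HCl pH 7.4, 5 mM MgCl2, 10 μM ZnCl2, 5 mM DTT. Substrates: 7 μM dansyl-GCVLS, 20 μM FPP. Inhibitor in 1% DMSO. IC50 from initial velocities at four or five concentrations, three independent runs, mean ± SD.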
For `CC(C(=O)Nc1ccc(NC(=O)[C@@H](N)CS)cc1C(=O)c1ccccc1)c1ccccc1` (stereo not given in full), the IC50 was 0.65 µM. `N[C@@H](CS)C(=O)Nc1ccc(NC(=O)C(c2ccccc2)c2ccccc2)c(C(=O)c2ccccc2)c1` was tested, and the IC50 was 0.036 µM. Compound `CC(=O)Nc1ccc(NC(=O)[C@@H](N)CS)cc1C(=O)c1ccccc1` has an IC50 of 7.6 µM. `Cc1ccccc1CC(=O)Nc1ccc(NC(=O)[C@@H](N)CS)cc1C(=O)c1ccccc1` was tested, and the IC50 was 0.4 µM. With `CC(CC(=O)Nc1ccc(NC(=O)[C@@H](N)CS)cc1C(=O)c1ccccc1)CC(C)(C)C` (stereo not given in full) the IC50 was 8.6 µM. In the case of `N[C@@H](CS)C(=O)Nc1ccc(NC(=O)Cc2ccc3ccccc3c2)c(C(=O)c2ccccc2)c1`, the IC50 is reported as 0.46 µM. Work on `N[C@@H](CS)C(=O)Nc1ccc(NC(=O)C(=O)c2ccccc2)c(C(=O)c2ccccc2)c1` yielded an IC50 of 1.42 µM. For `N[C@@H](CS)C(=O)Nc1ccc(NC(=O)Cc2ccc(Br)cc2)c(C(=O)c2ccccc2)c1`, the IC50 was 0.076 µM. With `COC(=O)CCC(=O)Nc1ccc(NC(=O)[C@@H](N)CS)cc1C(=O)c1ccccc1` the IC50 was 1.8 µM. `N[C@@H](CS)C(=O)Nc1ccc(NC(=O)Cc2ccc(Cl)cc2Cl)c(C(=O)c2ccccc2)c1` gave an IC50 of 0.12 µM. `N[C@@H](CS)C(=O)Nc1ccc(NC(=O)c2ccccc2)c(C(=O)c2ccccc2)c1` gave an IC50 of 4.78 µM. With `N[C@@H](CS)C(=O)Nc1ccc(NC(=O)CCc2ccccc2)c(C(=O)c2ccccc2)c1` the IC50 was 1.29 µM. Work on `N[C@@H](CS)C(=O)Nc1ccc(NC(=O)Cc2ccc([N+](=O)[O-])cc2)c(C(=O)c2ccccc2)c1` yielded an IC50 of 0.115 µM. For `N[C@@H](CS)C(=O)Nc1ccc(NC(=O)Cc2ccccc2)c(C(=O)c2ccccc2)c1`, the IC50 was 0.65 µM. With `COc1ccc(CC(=O)Nc2ccc(NC(=O)[C@@H](N)CS)cc2C(=O)c2ccccc2)cc1` the IC50 was 0.545 µM. `Cc1ccc(CS(=O)(=O)Nc2ccc(NC(=O)[C@@H](N)CS)cc2C(=O)c2ccccc2)cc1` showed an IC50 of 0.1 µM. Compound `N[C@@H](CS)C(=O)Nc1ccc(NC(=O)Cc2cccc3ccccc23)c(C(=O)c2ccccc2)c1` has an IC50 of 0.38 µM. In the case of `N[C@@H](CS)C(=O)Nc1ccc(NC(=O)Cc2ccc(C(F)(F)F)cc2)c(C(=O)c2ccccc2)c1`, the IC50 is reported as 0.725 µM. For `N[C@@H](CS)C(=O)Nc1ccc(NC(=O)Cc2c(Cl)cccc2Cl)c(C(=O)c2ccccc2)c1`, the IC50 was 0.34 µM. For `COC(=O)CCCC(=O)Nc1ccc(NC(=O)[C@@H](N)CS)cc1C(=O)c1ccccc1`, the IC50 was 2.4 µM. `Cc1ccc(CC(=O)Nc2ccc(NC(=O)[C@@H](N)CS)cc2C(=O)c2ccccc2)cc1` gave an IC50 of 0.077 µM. `N[C@@H](CS)C(=O)Nc1ccc(NC(=O)CCCC(=O)O)c(C(=O)c2ccccc2)c1` was tested, and the IC50 was 0.55 µM. `N[C@@H](CS)C(=O)Nc1ccc(NC(=O)Cc2ccc(Cl)cc2)c(C(=O)c2ccccc2)c1` showed an IC50 of 0.105 µM. In the case of `N[C@@H](CS)C(=O)Nc1ccc(NC(=O)Cc2cccc(Cl)c2Cl)c(C(=O)c2ccccc2)c1`, the IC50 is reported as 0.42 µM. In the case of `Cc1cccc(CC(=O)Nc2ccc(NC(=O)[C@@H](N)CS)cc2C(=O)c2ccccc2)c1`, the IC50 is reported as 0.54 µM. `N[C@@H](CS)C(=O)Nc1ccc(NS(=O)(=O)Cc2ccccc2)c(C(=O)c2ccccc2)c1` gave an IC50 of 0.085 µM. `N[C@@H](CS)C(=O)Nc1ccc(NC(=O)Cc2ccc(Cl)c(Cl)c2)c(C(=O)c2ccccc2)c1` gave an IC50 of 0.48 µM. In the case of `N[C@@H](CS)C(=O)Nc1ccc(NC(=O)c2cccc3ccccc23)c(C(=O)c2ccccc2)c1`, the IC50 is reported as 4.6 µM. Work on `N[C@@H](CS)C(=O)Nc1ccc(NC(=O)CCC(=O)O)c(C(=O)c2ccccc2)c1` yielded an IC50 of 0.7 µM. In the case of `N[C@@H](CS)C(=O)Nc1ccc(NC(=O)Cc2cc(Cl)cc(Cl)c2)c(C(=O)c2ccccc2)c1`, the IC50 is reported as 0.535 µM. `N[C@@H](CS)C(=O)Nc1ccc(NC(=O)Cc2cc(Cl)ccc2Cl)c(C(=O)c2ccccc2)c1` was tested, and the IC50 was 2.4 µM.

From ChEMBL document CHEMBL1134575, “Synthesis, molecular modeling, and structure-activity relationship of benzophenone-based CAAX-peptidomimetic farnesyltransferase inhibitors” (J Med Chem, 2001)
